ChEMBL document CHEMBL5096209, “Structure-Activity Studies of 3,9-Diazaspiro[5.5]undecane-Based γ-Aminobutyric Acid Type A Receptor Antagonists with Immunomodulatory Effect” (J Med Chem, 2021)

Key:
[1] = biological target: GABA-A receptor; anion channel; assay: Displacement of [3H]-muscimol from rat brain cortex GABAA receptor assessed as inhibition constant incubated for 1 hr by top-counter microplate scintillation counter method; assay type: cell membranes, Membrane
[2] = biological target: T1, Gamma-aminobutyric acid receptor subunit alpha-1/beta-2/delta (Homo sapiens, UniProt O14764+P14867+P47870); assay: Antagonist activity at recombinant human alpha1beta2delta GABAA receptor expressed in HEK293 Flp-In cells by FMP assay; assay type: cell-based, Flp-In-293
T1 sequence (P14867 whole entry): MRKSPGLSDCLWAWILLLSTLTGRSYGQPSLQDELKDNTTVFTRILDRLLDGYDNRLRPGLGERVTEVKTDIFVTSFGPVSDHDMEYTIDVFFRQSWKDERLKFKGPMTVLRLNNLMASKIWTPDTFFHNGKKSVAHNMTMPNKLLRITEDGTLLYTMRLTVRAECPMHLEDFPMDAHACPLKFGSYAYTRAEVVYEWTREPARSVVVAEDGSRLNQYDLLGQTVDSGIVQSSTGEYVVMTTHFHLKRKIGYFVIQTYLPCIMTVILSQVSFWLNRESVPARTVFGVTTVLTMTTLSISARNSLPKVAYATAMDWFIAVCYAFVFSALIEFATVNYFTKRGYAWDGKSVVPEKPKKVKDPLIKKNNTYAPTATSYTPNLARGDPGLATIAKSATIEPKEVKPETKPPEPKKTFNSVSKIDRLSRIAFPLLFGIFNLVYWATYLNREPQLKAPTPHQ
T1 sequence (P47870 whole entry): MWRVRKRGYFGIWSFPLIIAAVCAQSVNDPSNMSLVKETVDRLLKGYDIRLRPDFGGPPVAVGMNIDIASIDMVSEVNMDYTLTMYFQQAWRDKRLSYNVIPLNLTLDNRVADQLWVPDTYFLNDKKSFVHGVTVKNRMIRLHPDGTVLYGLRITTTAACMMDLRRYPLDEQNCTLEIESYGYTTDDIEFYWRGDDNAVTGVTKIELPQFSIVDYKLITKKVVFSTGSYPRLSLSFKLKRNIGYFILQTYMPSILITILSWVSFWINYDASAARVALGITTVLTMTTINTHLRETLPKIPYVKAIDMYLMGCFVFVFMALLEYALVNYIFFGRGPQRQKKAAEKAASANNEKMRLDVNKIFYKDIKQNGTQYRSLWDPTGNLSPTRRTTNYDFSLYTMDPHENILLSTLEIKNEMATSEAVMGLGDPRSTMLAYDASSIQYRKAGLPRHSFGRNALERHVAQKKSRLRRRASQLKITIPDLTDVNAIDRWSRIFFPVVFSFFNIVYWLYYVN
T1 sequence (O14764 whole entry): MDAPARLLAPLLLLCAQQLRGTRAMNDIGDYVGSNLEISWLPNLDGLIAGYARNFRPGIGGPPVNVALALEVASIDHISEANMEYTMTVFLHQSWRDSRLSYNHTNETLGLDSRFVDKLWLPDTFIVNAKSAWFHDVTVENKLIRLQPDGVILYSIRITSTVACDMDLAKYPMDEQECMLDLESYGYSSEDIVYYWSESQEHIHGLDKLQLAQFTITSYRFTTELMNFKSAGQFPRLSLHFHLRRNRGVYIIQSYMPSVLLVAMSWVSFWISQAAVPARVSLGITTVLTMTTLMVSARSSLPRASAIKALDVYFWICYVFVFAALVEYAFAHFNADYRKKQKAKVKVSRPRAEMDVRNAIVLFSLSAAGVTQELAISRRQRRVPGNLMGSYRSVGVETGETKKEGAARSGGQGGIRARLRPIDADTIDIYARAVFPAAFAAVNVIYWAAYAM
Method in brief: (§1)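 HEK293 Flp-In cells stably expressing human δ subunit, transiently transfected with human α and β subunits (1:1) to form αβδ receptors. Read-out is the FLIPR membrane potential dye ΔRFU, baseline to peak/plateau, with GABA EC80 as agonist. Four-parameter fit of concentration–inhibition curves gives IC50, from at least three independent experiments.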

[3] = biological target: T2, GABA A receptor alpha-3/beta-2/gamma-2 (Homo sapiens, UniProt P18507+P34903+P47870); assay: Antagonist activity at human alpha3beta2gamma2 GABAA receptor expressed in HEK293 cells by FMP assay; assay type: cell-based
T2 sequence (P47870 whole entry): T1 sequence (P47870 whole entry)
T2 sequence (P18507 whole entry): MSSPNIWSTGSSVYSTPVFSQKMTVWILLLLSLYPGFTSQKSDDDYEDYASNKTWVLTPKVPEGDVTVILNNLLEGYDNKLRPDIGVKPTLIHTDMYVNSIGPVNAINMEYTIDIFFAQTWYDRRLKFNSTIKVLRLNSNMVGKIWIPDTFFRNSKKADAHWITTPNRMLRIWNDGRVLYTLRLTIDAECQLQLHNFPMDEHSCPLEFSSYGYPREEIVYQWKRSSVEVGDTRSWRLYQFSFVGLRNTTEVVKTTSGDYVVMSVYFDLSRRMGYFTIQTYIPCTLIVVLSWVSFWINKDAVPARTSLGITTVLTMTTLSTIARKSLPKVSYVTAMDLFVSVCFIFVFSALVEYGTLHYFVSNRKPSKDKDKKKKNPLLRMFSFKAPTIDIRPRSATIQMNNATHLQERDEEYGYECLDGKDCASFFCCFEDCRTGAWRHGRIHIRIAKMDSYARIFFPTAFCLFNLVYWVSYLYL
T2 sequence (P34903 whole entry): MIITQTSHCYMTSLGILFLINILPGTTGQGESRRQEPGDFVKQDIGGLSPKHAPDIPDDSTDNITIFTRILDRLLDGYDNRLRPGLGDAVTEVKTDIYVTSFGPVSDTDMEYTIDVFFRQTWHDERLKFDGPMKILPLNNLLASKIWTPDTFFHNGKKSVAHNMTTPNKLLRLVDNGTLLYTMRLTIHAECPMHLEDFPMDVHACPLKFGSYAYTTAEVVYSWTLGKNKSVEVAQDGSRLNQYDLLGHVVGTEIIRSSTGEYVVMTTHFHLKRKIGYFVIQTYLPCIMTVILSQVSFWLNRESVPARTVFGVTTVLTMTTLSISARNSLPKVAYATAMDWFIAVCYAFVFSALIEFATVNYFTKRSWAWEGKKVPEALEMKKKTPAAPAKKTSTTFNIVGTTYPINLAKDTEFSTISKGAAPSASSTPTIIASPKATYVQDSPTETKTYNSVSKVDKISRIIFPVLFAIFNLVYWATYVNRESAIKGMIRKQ
Method in brief: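 Human αβγ2 receptors in HEK293 cells: α1β2γ2 stably expressed, other αβγ2 subtypes transiently transfected into HEK293 Flp-In background cells (α:β:γ 1:1:2). FLIPR membrane potential assay with ΔRFU baseline to peak/plateau and GABA EC80 as agonist. IC50 from a four-parameter fit, at least three independent experiments.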

[4] = biological target: T1, Gamma-aminobutyric acid receptor subunit alpha-1/beta-2/delta; assay: Antagonist activity at human alpha1beta2delta GABAA receptor expressed in HEK293 Flp-In cells by FMP assay; assay type: cell-based, Flp-In-293; method in brief: as §1

| Ki [1] [µM] | IC50 [2] [µM] | IC50 ([2]; read-out: pIC50 (converted)) [µM] | IC50 [3] [µM] | IC50 ([3]; read-out: pIC50 (converted)) [µM] | IC50 [4] [µM] | IC50 ([4]; read-out: pIC50 (converted)) [µM] | SMILES |
| --- | --- | --- | --- | --- | --- | --- | --- |
| 0.56 | 6.68 | 6.76 | – | – | – | – | CC(=O)Nc1cccc(C(=O)N2CCC3(CCNCC3)CC2)c1 |
| – | – | – | 3.57 | 3.24 | 13.2 | 13.2 | Cc1ccc(C(=O)N2CCC3(CCNCC3)CC2)cc1 |
| 0.02 | – | 0.245 | – | – | – | – | O=C(Nc1cccc(C(=O)N2CCC3(CCNCC3)CC2)c1)c1cccs1 |
| – | – | – | 0.56 | 0.501 | 4.95 | 4.9 | Cc1cccc(C(=O)N2CCC3(CCNCC3)CC2)c1 |
